The values below come from the RNAGym collection of RNA variant scans (doi:10.1126/science.aae0568).

Variants at the floor of the assay were thinned out.

The labels stand for the following.
B1: tRNA (parent)
chain: GUUCCGUUGGCGUAAUGGUAACGCGUCUCCCUCCUAAGGAGAAGACUGCGGGUUCGAGUCCCGUACGGAACG

In this data set the parent is B1. In words: yeast fitness relative to wild type (ratio to wild type); higher = fitter; tRNA-Arg(CCU), competitive growth, 37 C, YPD. Put shortly:
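Gene amplicons from the start population and from each of six end populations were read by 100-nucleotide paired-end sequencing. Those end populations came from pooled Saccharomyces cerevisiae strains carrying tRNA-Arg(CCU) gene variants at the native locus, competed in YPD at 37°C for 24 hours. Fitness relative to wild type was worked out from changes in genotype frequencies. Genotypes needed ≥ 100 starting reads, and estimates < 0.5 were set to 0.5.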
Turning to GUUCCGUUGGCGUAAUGGUAACGCGUCUCCCUCCUAAGGAGAAGACUGCGGGUUCGAGUCCCAUACGGAACG, the yeast fitness amounted to 0.853. Turning to GUUCCGUUGGCGUAAUGGUAACGCGUCUCCCUCCUAAGGAGAAGACUGCGGGUUCGAGUCCCAUACAGGACG, the yeast fitness was at most 0.5. Next, GUUCCGUUGGCGUAAUGGUAACGCGUCUCCCUCCUAAGGAGAAGACUGCGGGUUCGAGUCUCGUACGAAGCG: 0.648. Take GUUCCGUUGGCGUAAUGGUAACGCGUCUCCCUCCUAAGGAGAAGACUGCGGGUUCGAGUCCGGUGCGGAUCG: the yeast fitness is at most 0.5. Next, GUUCCGUUGGCGUAAUGGUAACGCGUCUCCCUCCUAAGGAGAAGACUGCGGGUUCGAGUCCUGUAUAGAACG: 0.52; GUUCCGUUGGCGUAAUGGUAACGCGUCUCCCUCCUAAGGAGAAGACUGCGGGUUCGAGUCUCGUAGGGAACG: 0.706. On to GUUCCGUUGGCGUAAUGGUAACGCGUCUCCCUCCUAAGGAGAAGACUGCGGGUUCGAGUCUCGUAUGGAACG, for which the yeast fitness came out at 0.929. Next, GUUCCGUUGGCGUAAUGGUAACGCGUCUCCCUCCUAAGGAGAAGACUGCGGGUUCGAGUCCAGUACGGAGCG: 0.674; GUUCCGUUGGCGUAAUGGUAACGCGUCUCCCUCCUAAGGAGAAGACUGCGGGUUCGAGUCCGGUACGGACCG: 0.679.

On to GUUCCGUUGGCGUAAUGGUAACGCGUCUCCCUCCUAAGGAGAAGACUGCGGGUUCGAGUCCCGUCCGGAACG, for which the yeast fitness came out at 1.01. With GUUCCGUUGGCGUAAUGGUAACGCGUCUCCCUCCUAAGGAGAAGACUGCGGGUUCGAGUCCGGUACGGUACG the figure was 0.839; with GUUCCGUUGGCGUAAUGGUAACGCGUCUCCCUCCUAAGGAGAAGACUGCGGGUUCGAGUCCGGUACGGGACG, 0.819. For the variant GUUCCGUUGGCGUAAUGGUAACGCGUCUCCCUCCUAAGGAGAAGACUGCGGGUUCGAGUCCUGAACGGAACG, the yeast fitness amounted to 0.735. Next, GUUCCGUUGGCGUAAUGGUAACGCGUCUCCCUCCUAAGGAGAAGACUGCGGGUUCGAGUCUCGUACGGAUCG: 1.04; GUUCCGUUGGCGUAAUGGUAACGCGUCUCCCUCCUAAGGAGAAGACUGCGGGUUCGAGUCCAGUACGGGGCG: 0.614; GUUCCGUUGGCGUAAUGGUAACGCGUCUCCCUCCUAAGGAGAAGACUGCGGGUUCGAGUCCGGAACGGAACG: 0.695.

Take GUUCCGUUGGCGUAAUGGUAACGCGUCUCCCUCCUAAGGAGAAGACUGCGGGUUCGAGUCCGGCACGGAACG: the yeast fitness is 0.97.

Regarding GUUCCGUUGGCGUAAUGGUAACGCGUCUCCCUCCUAAGGAGAAGACUGCGGGUUCGAGUCCCGCACGGCACG, the yeast fitness stood at 0.983. Regarding GUUCCGUUGGCGUAAUGGUAACGCGUCUCCCUCCUAAGGAGAAGACUGCGGGUUCGAGUCCCGCACGGUACG, the yeast fitness was 1.07.

Take GUUCCGUUGGCGUAAUGGUAACGCGUCUCCCUCCUAAGGAGAAGACUGCGGGUUCGAGUCCCUAACGGAACG: the yeast fitness was determined as 0.676. GUUCCGUUGGCGUAAUGGUAACGCGUCUCCCUCCUAAGGAGAAGACUGCGGGUUCGAGUCCGGUACGCAGCG: the yeast fitness is at most 0.5. On to GUUCCGUUGGCGUAAUGGUAACGCGUCUCCCUCCUAAGGAGAAGACUGCGGGUUCGAGUCCCAAACGGAACG, for which the yeast fitness was 0.864. GUUCCGUUGGCGUAAUGGUAACGCGUCUCCCUCCUAAGGAGAAGACUGCGGGUUCGAGUCCCAUAGGGAACG: the yeast fitness was 0.678. On to GUUCCGUUGGCGUAAUGGUAACGCGUCUCCCUCCUAAGGAGAAGACUGCGGGUUCGAGUCUCGUGCGGAACG, for which the yeast fitness is 1.07. On to GUUCCGUUGGCGUAAUGGUAACGCGUCUCCCUCCUAAGGAGAAGACUGCGGGUUCGAGUCCUGUUCGGAACG, for which the yeast fitness amounted to 0.93.

Turning to GUUCCGUUGGCGUAAUGGUAACGCGUCUCCCUCCUAAGGAGAAGACUGCGGGUUCGAGUCCCGGACGGAUCG, the yeast fitness was 0.787. With GUUCCGUUGGCGUAAUGGUAACGCGUCUCCCUCCUAAGGAGAAGACUGCGGGUUCGAGUCCCCCACGGAACG the figure was 0.969; with GUUCCGUUGGCGUAAUGGUAACGCGUCUCCCUCCUAAGGAGAAGACUGCGGGUUCGAGUCCCCUACAGAACG, 0.692. Next, GUUCCGUUGGCGUAAUGGUAACGCGUCUCCCUCCUAAGGAGAAGACUGCGGGUUCGAGUCCCGAACGCAACG: 0.709; GUUCCGUUGGCGUAAUGGUAACGCGUCUCCCUCCUAAGGAGAAGACUGCGGGUUCGAGUCCCGAACGUAACG: 0.728.

For GUUCCGUUGGCGUAAUGGUAACGCGUCUCCCUCCUAAGGAGAAGACUGCGGGUUCGAGUCCUAUACGGAACG, the yeast fitness was 0.719. With GUUCCGUUGGCGUAAUGGUAACGCGUCUCCCUCCUAAGGAGAAGACUGCGGGUUCGAGUCCUCUACGGAACG the figure was 0.752. As for GUUCCGUUGGCGUAAUGGUAACGCGUCUCCCUCCUAAGGAGAAGACUGCGGGUUCGAGUCCUGUUCGCAACG, the yeast fitness is 0.602. In the case of GUUCCGUUGGCGUAAUGGUAACGCGUCUCCCUCCUAAGGAGAAGACUGCGGGUUCGAGUCCCGAAUGGAACG, the yeast fitness came to 0.942. In the case of GUUCCGUUGGCGUAAUGGUAACGCGUCUCCCUCCUAAGGAGAAGACUGCGGGUUCGAGUCCCGAAGGGAACG, the yeast fitness came to 0.7. Regarding GUUCCGUUGGCGUAAUGGUAACGCGUCUCCCUCCUAAGGAGAAGACUGCGGGUUCGAGUCCCCUACCGACCG, the yeast fitness stood at 0.778. In the case of GUUCCGUUGGCGUAAUGGUAACGCGUCUCCCUCCUAAGGAGAAGACUGCGGGUUCGAGUCCCGCCCGGAACG, the yeast fitness was determined as 0.891. Turning to GUUCCGUUGGCGUAAUGGUAACGCGUCUCCCUCCUAAGGAGAAGACUGCGGGUUCGAGUCCGCUACGGAACG, the yeast fitness worked out at 0.588.
